Laboratory results published in ChEMBL document CHEMBL3734738, “A structure-activity relationship of non-peptide macrocyclic histone deacetylase inhibitors and their anti-proliferative and anti-inflammatory activities” (Bioorg Med Chem, 2015).
Active and inactive are the calls of the source. The rule behind the calls is not given here.

Legend:
[1] = species on record: Homo sapiens; conditions: at 1 µM
[2] = tested on: A549; test: Cytotoxicity against human A549 cells after 72 hrs by MTS assay; format: functional, cell-based
In short: (§1)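 Cells kept in DMEM with 10% FBS and 1% penicillin-streptomycin, seeded in 96-well plates for 24 h, then exposed to a range of drug concentrations for 72 h at 0.1% DMSO; viability read by MTS assay per manufacturer's protocol.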

[3] = tested on: Vero; test: Cytotoxicity against African green monkey Vero cells after 72 hrs by MTS assay; format: cell-based; conditions: Chlorocebus sabaeus
In short: as §1

[4] = molecular target: T1, Histone deacetylase 8 (Homo sapiens, UniProt Q9BY41); test: Inhibition of recombinant HDAC8 (unknown origin) expressed in Escherichia coli BL21(DE3) after 60 mins using trichostatin A by label-free mass spectrometry-based SAMDI assay
T1 sequence (Q9BY41 whole entry): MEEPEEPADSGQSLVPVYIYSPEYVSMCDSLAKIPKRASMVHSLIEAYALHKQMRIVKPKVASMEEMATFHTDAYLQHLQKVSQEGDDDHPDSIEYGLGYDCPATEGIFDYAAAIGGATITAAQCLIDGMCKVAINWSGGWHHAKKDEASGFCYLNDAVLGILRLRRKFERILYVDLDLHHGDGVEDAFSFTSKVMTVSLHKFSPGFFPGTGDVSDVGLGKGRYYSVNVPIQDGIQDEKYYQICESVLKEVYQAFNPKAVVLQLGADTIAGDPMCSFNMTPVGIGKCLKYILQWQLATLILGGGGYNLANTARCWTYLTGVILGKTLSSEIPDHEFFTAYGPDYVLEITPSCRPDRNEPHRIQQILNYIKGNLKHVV

[5] = Inhibition of NTHi-induced NF-kappaB activation in human BEAS-2B cells treated 1 hr before NTHi stimulation measured after 5 hrs by luciferase assay; format: cell-based
[6] = molecular target: T2, Protein deacetylase HDAC6 (Homo sapiens, UniProt Q9UBN7); test: Inhibition of recombinant HDAC6 (unknown origin) expressed in Escherichia coli BL21(DE3) after 60 mins using trichostatin A by label-free mass spectrometry-based SAMDI assay
T2 sequence (Q9UBN7 whole entry): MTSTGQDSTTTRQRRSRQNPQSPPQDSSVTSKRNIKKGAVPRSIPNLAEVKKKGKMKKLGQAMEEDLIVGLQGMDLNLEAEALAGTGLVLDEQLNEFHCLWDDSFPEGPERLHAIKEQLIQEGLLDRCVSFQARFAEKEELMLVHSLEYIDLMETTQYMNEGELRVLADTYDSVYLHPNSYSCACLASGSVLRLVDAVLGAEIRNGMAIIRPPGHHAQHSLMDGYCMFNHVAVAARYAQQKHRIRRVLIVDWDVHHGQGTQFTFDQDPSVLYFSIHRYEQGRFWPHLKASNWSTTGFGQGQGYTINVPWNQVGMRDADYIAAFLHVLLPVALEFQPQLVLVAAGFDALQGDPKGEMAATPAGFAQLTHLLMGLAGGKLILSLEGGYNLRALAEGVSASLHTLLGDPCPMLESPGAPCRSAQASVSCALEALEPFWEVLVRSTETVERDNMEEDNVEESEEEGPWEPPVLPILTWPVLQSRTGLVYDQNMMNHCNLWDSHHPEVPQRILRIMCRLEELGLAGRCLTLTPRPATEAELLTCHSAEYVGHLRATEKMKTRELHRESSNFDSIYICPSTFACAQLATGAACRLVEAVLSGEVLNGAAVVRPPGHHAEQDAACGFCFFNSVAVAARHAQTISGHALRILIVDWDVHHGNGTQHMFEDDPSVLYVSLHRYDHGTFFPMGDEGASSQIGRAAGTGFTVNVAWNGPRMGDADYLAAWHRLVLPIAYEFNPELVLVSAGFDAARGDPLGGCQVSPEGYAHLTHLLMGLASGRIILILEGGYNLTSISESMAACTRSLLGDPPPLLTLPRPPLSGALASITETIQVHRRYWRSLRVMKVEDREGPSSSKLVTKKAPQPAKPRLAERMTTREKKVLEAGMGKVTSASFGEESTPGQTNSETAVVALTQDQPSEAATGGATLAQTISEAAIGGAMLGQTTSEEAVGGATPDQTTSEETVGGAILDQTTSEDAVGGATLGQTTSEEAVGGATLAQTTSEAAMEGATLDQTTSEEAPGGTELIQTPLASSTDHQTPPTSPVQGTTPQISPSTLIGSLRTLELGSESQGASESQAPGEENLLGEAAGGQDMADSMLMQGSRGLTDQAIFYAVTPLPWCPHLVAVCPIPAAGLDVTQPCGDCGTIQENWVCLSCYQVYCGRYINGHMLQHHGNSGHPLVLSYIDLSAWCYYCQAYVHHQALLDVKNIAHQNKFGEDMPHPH

[7] = molecular target: T3, Histone deacetylase 1 (Homo sapiens, UniProt Q13547); test: Inhibition of recombinant HDAC1 (unknown origin) expressed in Escherichia coli BL21(DE3) after 60 mins using trichostatin A by label-free mass spectrometry-based SAMDI assay
[8] = tested on: MCF7; test: Cytotoxicity against human MCF7 cells after 72 hrs by MTS assay; format: functional, cell-based
In short: as §1

[9] = tested on: BEAS-2B; test: Antiinflammatory activity in human BEAS2B cells assessed as inhibition of NTHi-induced TNFalpha mRNA expression at 1 uM treated 2 hrs before NTHi stimulation measured after 1.5 hrs by Q-PCR analysis; format: functional, cell-based
In short: (§2)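 BEAS-2B cells pretreated 2 h with inhibitor at 1 μM, then stimulated 1.5 h with NTHi; PBS-treated cells as unstimulated control. Total RNA isolated with TRIzol, reverse transcribed, and TNF-α, IL-1α, IL-1β mRNA quantified by SYBR Green real-time PCR with 500 nM primers, reactions in triplicate; mean of n=3, representative of three independent experiments.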

[10] = tested on: BEAS-2B; test: Antiinflammatory activity in human BEAS2B cells assessed as inhibition of NTHi-induced IL-1beta mRNA expression at 1 uM treated 2 hrs before NTHi stimulation measured after 1.5 hrs by Q-PCR analysis; format: functional, cell-based
In short: as §2

[11] = tested on: BEAS-2B; test: Antiinflammatory activity in human BEAS2B cells assessed as inhibition of NTHi-induced IL-1alpha mRNA expression at 1 uM treated 2 hrs before NTHi stimulation measured after 1.5 hrs by Q-PCR analysis; format: functional, cell-based
In short: as §2

[12] = molecular target: T3, Histone deacetylase 1; test: Inhibition of recombinant HDAC1 (unknown origin) expressed in Escherichia coli BL21(DE3) at 10 uM after 60 mins using trichostatin A by label-free mass spectrometry-based SAMDI assay
[13] = Homo sapiens, A549, 72 h, read-out: IC50
[14] = Homo sapiens, BEAS-2B, read-out: IC50
[15] = Homo sapiens, MCF7, 72 h, read-out: IC50

T3 sequence (Q13547 whole entry): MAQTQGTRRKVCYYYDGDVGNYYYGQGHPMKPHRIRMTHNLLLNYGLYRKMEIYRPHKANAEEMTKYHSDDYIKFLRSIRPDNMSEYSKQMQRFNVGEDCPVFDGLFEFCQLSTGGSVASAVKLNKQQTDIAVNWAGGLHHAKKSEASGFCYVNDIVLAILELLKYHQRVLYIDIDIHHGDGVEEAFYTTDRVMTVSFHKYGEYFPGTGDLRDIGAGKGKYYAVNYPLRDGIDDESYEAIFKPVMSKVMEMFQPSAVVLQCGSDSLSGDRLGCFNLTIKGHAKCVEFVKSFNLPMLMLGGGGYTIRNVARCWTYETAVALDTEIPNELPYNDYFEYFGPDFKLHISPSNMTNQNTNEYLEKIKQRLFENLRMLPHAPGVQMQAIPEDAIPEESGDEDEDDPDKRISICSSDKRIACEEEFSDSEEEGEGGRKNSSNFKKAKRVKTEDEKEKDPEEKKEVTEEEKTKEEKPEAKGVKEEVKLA

CC[C@@H]1OC(=O)[C@@H](C)[C@H](O[C@H]2C[C@@](C)(OC)[C@@H](O)[C@H](C)O2)[C@H](C)[C@H](O[C@@H]2O[C@H](C)C[C@H](N(C)Cc3ccc(-c4cn(CCCCCCC(=O)NO)nn4)cc3)[C@H]2O)[C@@](C)(OC)C[C@H](C)C(=O)[C@@H](C)[C@@H](O)[C@@]1(C)O (stereo in doubt)
Imax [1]: 35.9%
IC50 [2, 13]: 2.29 µM
IC50 [3]: 4.9 µM
IC50 [4]: 0.713 µM
IC50 [5, 14]: 0.243 µM
IC50 [6]: 0.00667 µM
IC50 [7]: 0.207 µM
IC50 [8, 15]: 2.86 µM

CC[C@@H]1OC(=O)[C@H](C)[C@@H](O[C@@H]2C[C@](C)(OC)[C@H](O)[C@@H](C)O2)[C@@H](C)[C@@H](O[C@@H]2O[C@H](C)C[C@H](N(C)Cc3cccc(-c4cn(CCCCCCC(=O)NO)nn4)c3)[C@H]2O)[C@](C)(O)C[C@@H](C)CN(C)[C@H](C)[C@@H](O)[C@]1(C)O
Imax [1]: 43.3%
IC50 [2, 13]: 4.09 µM
IC50 [3]: 8.35 µM
IC50 [4]: 1.44 µM
IC50 [5, 14]: 0.609 µM
IC50 [6]: 0.041 µM
IC50 [7]: 0.101 µM
IC50 [8, 15]: 2.37 µM

CC[C@H]1OC(=O)[C@@H](C)[C@H](O[C@H]2C[C@@](C)(OC)[C@](O)(CN(C)C)[C@H](C)O2)[C@H](C)[C@H](O[C@H]2O[C@@H](C)C[C@@H](N(C)Cc3ccc(-c4cn(CCCCCCC(=O)NO)nn4)cc3)[C@@H]2O)[C@@](C)(O)C[C@H](C)CN(C)[C@@H](C)[C@H](O)[C@@]1(C)O
Imax [1]: 43.4%
IC50 [2, 13]: 6.8 µM
IC50 [3]: 5.73 µM
IC50 [4]: 0.749 µM
IC50 [5, 14]: 0.575 µM
IC50 [6]: 0.0189 µM
IC50 [7]: 0.0795 µM

CC[C@H]1OC(=O)[C@@H](C)[C@H](O[C@H]2C[C@@](C)(OC)[C@@H](O)[C@H](C)O2)[C@H](C)[C@H](O[C@H]2O[C@@H](C)C[C@@H](N(C)Cc3ccc(-c4cn(CCCCCCC(=O)NO)nn4)cc3)[C@@H]2O)[C@@](C)(O)C[C@H](C)CN(C)[C@@H](C)[C@H](O)[C@@]1(C)O (stereo in doubt)
Imax [1]: 41.4%
IC50 [2, 13]: 2.32 µM
IC50 [3]: 5.9 µM
IC50 [4]: 0.314 µM
IC50 [5, 14]: 0.28 µM
IC50 [6]: 0.00729 µM
IC50 [7]: 0.0686 µM
IC50 [8, 15]: 4.08 µM

CC[C@@H]1OC(=O)[C@@H](C)[C@H](O[C@H]2C[C@@](C)(OC)[C@](O)(CN(C)Cc3ccc(-c4cn(CCCCCCC(=O)NO)nn4)cc3)[C@H](C)O2)[C@H](C)[C@H](O[C@@H]2O[C@H](C)C[C@H](N(C)C)[C@H]2O)[C@@](C)(OC)C[C@H](C)C(=O)[C@@H](C)[C@@H](O)[C@@]1(C)O
Imax [1]: 35.6%
IC50 [2, 13]: 0.99 µM
inhibition [9]: Active
IC50 [3]: 1.55 µM
IC50 [4]: 1.84 µM
IC50 [5, 14]: 0.197 µM
inhibition [10]: Active
IC50 [6]: 0.00285 µM
IC50 [7]: 0.0239 µM
IC50 [8, 15]: 0.69 µM
inhibition [11]: Active

CC[C@@H]1OC(=O)[C@@H](C)[C@H](O[C@@H]2C[C@](C)(OC)[C@@](O)(CN(C)C)[C@@H](C)O2)[C@H](C)[C@H](O[C@@H]2O[C@H](C)C[C@H](N(C)Cc3ccc(-c4cn(CCCCCCC(=O)NO)nn4)cc3)[C@H]2O)[C@@](C)(OC)C[C@H](C)C(=O)[C@@H](C)[C@@H](O)[C@@]1(C)O
Imax [1]: 33.4%
IC50 [2, 13]: 3.58 µM
IC50 [3]: 2.08 µM
IC50 [4]: 2.21 µM
IC50 [5, 14]: 0.26 µM
IC50 [6]: 0.0314 µM
IC50 [7]: 0.0333 µM
IC50 [8, 15]: 1.43 µM

CC[C@H]1OC(=O)[C@H](C)C(=O)[C@H](C)[C@@H](O[C@@H]2O[C@H](C)C[C@H](N(C)Cc3cccc(-c4cn(CCCCCC(=O)NO)nn4)c3)[C@H]2O)[C@@](C)(OC)C[C@@H](C)C2=NCCN3C(=O)O[C@@]1(C)[C@H]3[C@H]2C
Imax [1]: 71%
IC50 ([2]; a549): Not Active
IC50 [4]: 3.23 µM
IC50 [5]: Not Active
IC50 [6]: 0.0175 µM
IC50 [7]: 0.109 µM
IC50 ([8]; mcf7): Not Active

CC[C@H]1OC(=O)[C@H](C)[C@@H](O[C@@H]2C[C@](C)(OC)[C@@](O)(CN(C)Cc3ccc(-c4cn(CCCC(=O)NO)nn4)cc3)[C@@H](C)O2)[C@@H](C)[C@@H](O[C@H]2O[C@@H](C)C[C@@H](N(C)C)[C@@H]2O)[C@](C)(OC)C[C@@H](C)C(=O)[C@H](C)[C@H](O)[C@]1(C)O
IC50 [4]: 2.53 µM
inhibition [12]: 27%
IC50 [6]: 0.361 µM
IC50 [7]: > 10 µM

CC[C@H]1OC(=O)[C@H](C)C(=O)[C@H](C)[C@@H](O[C@@H]2O[C@H](C)C[C@H](N(C)Cc3ccc(-c4cn(CCCCCCC(=O)NO)nn4)cc3)[C@H]2O)[C@@](C)(OC)C[C@@H](C)C2=NCCN3C(=O)O[C@@]1(C)[C@H]3[C@H]2C
Imax [1]: 35.3%
IC50 [2, 13]: 2.19 µM
inhibition [9]: Active
IC50 [4]: 1.5 µM
IC50 [5, 14]: 0.0472 µM
inhibition [10]: Active
IC50 [6]: 0.00699 µM
IC50 [7]: 0.0208 µM
IC50 [8, 15]: 1.98 µM
inhibition [11]: Active

CC[C@@H]1OC(=O)[C@@H](C)[C@H](O[C@H]2C[C@@](C)(OC)[C@@H](O)[C@H](C)O2)[C@@H](C)[C@H](O[C@H]2O[C@@H](C)C[C@@H](N(C)C)[C@@H]2O)[C@](C)(O)C[C@H](C)CN(Cc2ccc(-c3cn(CCCCCCC(=O)NO)nn3)cc2)[C@H](C)[C@H](O)[C@@]1(C)O
Imax [1]: 31.4%
IC50 [2, 13]: 8.28 µM
inhibition [9]: Active
IC50 [3]: 6.66 µM
IC50 [4]: 1.7 µM
IC50 [5, 14]: 0.244 µM
inhibition [10]: Active
IC50 [6]: 0.00472 µM
IC50 [7]: 0.0161 µM
IC50 [8, 15]: 6.3 µM
inhibition [11]: Active

CC[C@H]1OC(=O)[C@H](C)[C@@H](O[C@@H]2C[C@](C)(OC)[C@H](O)[C@@H](C)O2)[C@@H](C)[C@@H](O[C@H]2O[C@@H](C)C[C@@H](N(C)Cc3ccc(-c4cn(CCCCCC(=O)NO)nn4)cc3)[C@@H]2O)[C@](C)(OC)C[C@@H](C)C(=O)[C@H](C)[C@H](O)[C@]1(C)O (stereo in doubt)
Imax [1]: 45.1%
IC50 [4]: 1.18 µM
IC50 [5, 14]: 0.785 µM
IC50 [6]: 0.00361 µM
IC50 [7]: 0.533 µM
